In ChEMBL document CHEMBL4813982, “Novel pyrazolo[4,3-d]pyrimidine microtubule targeting agents (MTAs): Synthesis, structure-activity relationship, in vitro and in vivo evaluation as antitumor agents” (Bioorg Med Chem Lett, 2021):

Columns and labels:
Tubulin (Homo sapiens) [1] = molecular target: T1, Tubulin (Homo sapiens) (UniProt P68371+Q9H4B7+P0DPH7+P68366+Q13509+Q71U36+P04350+Q3ZCM7+P07437+P68363+Q9BQE3+Q6PEY2+Q13885+Q9BVA1+Q9BUF5); test: Inhibition of [3H]colchicine binding to tubulin (unknown origin) at 5 uM relative to control; assay type: protein-complex assay
Tubulin (Homo sapiens) [2] = molecular target: T1, Tubulin (Homo sapiens); test: Inhibition of [3H]colchicine binding to tubulin (unknown origin) at 0.5 uM relative to control; assay type: protein-complex assay
Tubulin = test: Inhibition of tubulin assembly (unknown origin); assay type: protein-complex assay, Homo sapiens
OVCAR-8 = test: Antiproliferative activity against human OVCAR-8 cells; assay type: functional, cell-based
NCI/ADR-RES = test: Antiproliferative activity against human NCI/ADR-RES cells overexpressing Pgp; assay type: functional, cell-based
[3] = Resistance ratio of IC50 for antiproliferative activity against human NCI/ADR-RES cells expressing Pgp to IC50 for antiproliferative activity against human OVCAR-8 cells; assay type: functional
In short: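 Resistance ratio: IC50 in Pgp-overexpressing NCI/ADR-RES cells divided by IC50 in parental OVCAR-8 cells.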

MCF7 [4] = test: Antiproliferative activity against human MCF7 cells; assay type: functional, cell-based
MCF7 [5] = test: Antiproliferative activity against human MCF7 cells expressing TUBB3; assay type: functional, cell-based
[6] = Resistance ratio of EC50 for antiproliferative activity against human MCF7 cells expressing TUBB3 to EC50 for antiproliferative activity against human MCF7 cells; assay type: functional
In short: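 Resistance ratio: EC50 in MCF-7 cells overexpressing βIII-tubulin divided by EC50 in parental wild-type MCF-7 cells.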

MCF7 [7] = test: Potency index, ratio of EC50 of paclitaxel to EC50 of compound for antiproliferative activity against human MCF7 cells; assay type: functional
MCF7 [8] = test: Potency index, ratio of EC50 of paclitaxel to EC50 of compound for antiproliferative activity against human MCF7 cells expressing TUBB3; assay type: functional

In the case of `CSc1ccc(N(C)c2nc(Cl)nc3cnn(C)c23)cc1`, the inhibition (Tubulin (Homo sapiens) [1]) is reported as 93%, the inhibition (Tubulin (Homo sapiens) [2]) is reported as 64% and the IC50 (Tubulin) is reported as 820 nM. The IC50 (OVCAR-8) was 31 nM, the IC50 (NCI/ADR-RES) was 17 nM and the “Ratio IC50” value [3] was 0.54.

In the case of `COc1ccc2c(c1)CCCN2c1nc(Cl)nc2cnn(C)c12`, the inhibition (Tubulin (Homo sapiens) [1]) is reported as 94%, the inhibition (Tubulin (Homo sapiens) [2]) is reported as 68% and the IC50 (Tubulin) is reported as 420 nM. For the same compound, the IC50 (OVCAR-8) was 17 nM, the IC50 (NCI/ADR-RES) was 8 nM and the “Ratio IC50” value [3] was 0.47.

Compound `COc1ccc(N(C)c2nc(C)nc3ccn(C)c23)cc1` has an inhibition (Tubulin (Homo sapiens) [1]) of 99% and an inhibition (Tubulin (Homo sapiens) [2]) of 79%.

With `COc1ccc(N(C)c2nc(C)nc3c(Cc4ccccc4)cn(C)c23)cc1` the inhibition (Tubulin (Homo sapiens) [1]) was 92%, the inhibition (Tubulin (Homo sapiens) [2]) was 73% and the IC50 (Tubulin) was 480 nM.

With `COc1ccc(N(C)c2nc(Cl)nc3cnn(C)c23)cc1F` the inhibition (Tubulin (Homo sapiens) [1]) was 97%, the inhibition (Tubulin (Homo sapiens) [2]) was 77% and the IC50 (Tubulin) was 740 nM. For the same compound, the EC50 (MCF7 [4]) was 1.7 nM, the EC50 (MCF7 [5]) was 2.6 nM and the “Ratio EC50” value [6] was 1.6. The “Ratio EC50” value (MCF7 [7]) was 100, the “Ratio EC50” value (MCF7 [8]) was 600 and the IC50 (OVCAR-8) was 9 nM. For the same compound, the IC50 (NCI/ADR-RES) was 7 nM and the “Ratio IC50” value [3] was 0.77.

`CC(C)Oc1ccc(N(C)c2nc(Cl)nc3cnn(C)c23)cc1` showed an inhibition (Tubulin (Homo sapiens) [1]) of 85%, an IC50 (Tubulin) of 1100 nM and an IC50 (OVCAR-8) of 49 nM. The IC50 (NCI/ADR-RES) was 44 nM and the “Ratio IC50” value [3] was 0.89.

`COc1ccc(N(C)c2nc(C)nc3c(Cc4ccccc4)c[nH]c23)cc1` gave an IC50 (Tubulin) of 21000 nM.
